Experimental data as given in ChEMBL document CHEMBL5137084 (J Med Chem, 2022).

Legend:
[1] = Cmax in carboxylesterase 1 knockout C57BL/6 mouse brain at 10 mg/kg, po administered as single dose measured upto 8 hrs by LC-MS/MS analysis; format: ADME, organism-based; design: time < 8 hrs, dose 10 mg/kg, route po; conditions: in vivo
Procedure, shortened: (§1)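 Cardiac blood is spun to plasma and brains are flash frozen. Intact prodrug and released parent are quantified by LC-MS/MS against matrix-matched standards. Parameters come from non-compartmental analysis; mean ± SEM.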

[2] = Metabolic stability of the compound in carboxylesterase 1 knockout mouse brain assessed as parent compound remaining at 10 uM measured after 1 hr in by UPLC analysis; format: ADME, tissue-based
Procedure, shortened: (§2)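 Plasma, or liver or brain homogenised 10-fold in 0.1 M potassium phosphate buffer, from CES1−/− mice. Spiked with 10 μM prodrug (final) and shaken at 37 °C for 1 h, in triplicate. Samples at 0 and 1 h were quenched with three volumes of acetonitrile containing losartan. Intact prodrug was measured by UHPLC-orbitrap MS and expressed as % remaining, mean ± SE.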

[3] = Brain to plasma ratio in carboxylesterase 1 knockout C57BL/6 mouse at 10 mg/kg, po administered as single dose measured after 2 hrs by LC-MS/MS analysis; format: ADME, organism-based
Procedure, shortened: (§3)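 Mice are killed 2 h post-dose by CO2, with cardiac-puncture plasma and whole brain taken. After acetonitrile/losartan extraction, released parent and intact prodrug are measured by LC-MS/MS. Brain-to-plasma ratio is computed from released-parent levels; mean ± SEM.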

[4] = Drug release in carboxylesterase 1 knockout C57BL/6 mouse brain at 10 mg/kg, po administered as single dose measured after 2 hrs by LC-MS/MS analysis; format: ADME, organism-based; conditions: in vivo; procedure, shortened: as §3
[5] = Drug release in carboxylesterase 1 knockout C57BL/6 mouse plasma at 10 mg/kg, po administered as single dose measured after 2 hrs by LC-MS/MS analysis; format: ADME, organism-based; conditions: in vivo, read-out: Activity; procedure, shortened: as §3
[6] = Cmax in carboxylesterase 1 knockout C57BL/6 mouse plasma at 10 mg/kg, po administered as single dose measured upto 8 hrs by LC-MS/MS analysis; format: ADME, organism-based; design: time < 8 hrs, dose 10 mg/kg, route po; conditions: in vivo; procedure, shortened: as §1
[7] = Metabolic stability of the compound in carboxylesterase 1 knockout mouse plasma assessed as parent compound remaining at 10 uM measured after 1 hr in by UPLC analysis; format: ADME, cell-free; procedure, shortened: as §2
[8] = Half life in carboxylesterase 1 knockout C57BL/6 mouse brain at 10 mg/kg, po administered as single dose measured upto 8 hrs by LC-MS/MS analysis; format: ADME, organism-based; procedure, shortened: as §1
[9] = Tmax in carboxylesterase 1 knockout C57BL/6 mouse plasma at 10 mg/kg, po administered as single dose measured upto 8 hrs by LC-MS/MS analysis; format: ADME, organism-based; procedure, shortened: as §1
[10] = AUC in carboxylesterase 1 knockout C57BL/6 mouse brain at 10 mg/kg, po administered as single dose measured upto 8 hrs by LC-MS/MS analysis; format: ADME, organism-based; design: time < 8 hrs, dose 10 mg/kg, route po; conditions: in vivo; procedure, shortened: as §1
[11] = Metabolic stability of the compound in carboxylesterase 1 knockout mouse liver assessed as parent compound remaining at 10 uM measured after 1 hr in by UPLC analysis; format: ADME, tissue-based; procedure, shortened: as §2
[12] = Half life in carboxylesterase 1 knockout C57BL/6 mouse plasma at 10 mg/kg, po administered as single dose measured upto 8 hrs by LC-MS/MS analysis; format: ADME, organism-based; procedure, shortened: as §1
[13] = Tmax in carboxylesterase 1 knockout C57BL/6 mouse brain at 10 mg/kg, po administered as single dose measured upto 8 hrs by LC-MS/MS analysis; format: ADME, organism-based; procedure, shortened: as §1
[14] = AUC in carboxylesterase 1 knockout C57BL/6 mouse plasma at 10 mg/kg, po administered as single dose measured upto 8 hrs by LC-MS/MS analysis; format: ADME, organism-based; design: time < 8 hrs, dose 10 mg/kg, route po; conditions: in vivo; procedure, shortened: as §1
[15] = Prodrug conversion in carboxylesterase 1 knockout C57BL/6 mouse plasma assessed as increase in 2,6-Dimethoxy-4-(4-phenyl-5-thiophen-2-yl-1H-imidazol-2-yl)phenol release at 10 mg/kg, po administered as single dose measured after 2 hrs by LC-MS/MS analysis; format: ADME, organism-based; conditions: in vivo
[16] = Prodrug conversion in carboxylesterase 1 knockout C57BL/6 mouse brain assessed as increase in 2,6-Dimethoxy-4-(4-phenyl-5-thiophen-2-yl-1H-imidazol-2-yl)phenol release at 10 mg/kg, po administered as single dose measured after 2 hrs by LC-MS/MS analysis; format: ADME, organism-based; conditions: in vivo
[17] = Prodrug conversion in carboxylesterase 1 knockout C57BL/6 mouse brain assessed as increase in 2,6-Dimethoxy-4-(4-phenyl-5-thiophen-2-yl-1H-imidazol-2-yl)phenol release at 15.12 mg/kg, po administered as single dose measured after 2 hrs by LC-MS/MS analysis; format: ADME, organism-based; conditions: in vivo
[18] = Prodrug conversion in carboxylesterase 1 knockout C57BL/6 mouse brain assessed as AUC of 2,6-Dimethoxy-4-(4-phenyl-5-thiophen-2-yl-1H-imidazol-2-yl)phenol at 15.12 mg/kg, po administered as single dose measured upto 8 hrs by LC-MS/MS analysis; format: ADME, organism-based; design: time < 8 hrs, dose 15.12 mg/kg, route po; conditions: in vivo
[19] = Tmax in carboxylesterase 1 knockout C57BL/6 mouse brain at 15.12 mg/kg, po administered as single dose measured upto 8 hrs by LC-MS/MS analysis; format: ADME, organism-based
[20] = Tmax in carboxylesterase 1 knockout C57BL/6 mouse plasma at 15.12 mg/kg, po administered as single dose measured upto 8 hrs by LC-MS/MS analysis; format: ADME, organism-based
[21] = Half life in carboxylesterase 1 knockout C57BL/6 mouse brain at 15.12 mg/kg, po administered as single dose measured upto 8 hrs by LC-MS/MS analysis; format: ADME, organism-based
[22] = Stability in carboxylesterase 1 knockout C57BL/6 mouse brain assessed as intact compound level at 15.12 mg/kg, po administered as single dose measured upto 8 hrs by LC-MS/MS analysis; format: ADME, organism-based; conditions: read-out: Stability
[23] = Prodrug conversion in carboxylesterase 1 knockout C57BL/6 mouse plasma assessed as Cmax of 2,6-Dimethoxy-4-(4-phenyl-5-thiophen-2-yl-1H-imidazol-2-yl)phenol at 15.12 mg/kg, po administered as single dose measured upto 8 hrs by LC-MS/MS analysis; format: ADME, organism-based; design: dose 15.12 mg/kg, time < 8 hrs, route po; conditions: in vivo
[24] = Prodrug conversion in carboxylesterase 1 knockout C57BL/6 mouse plasma assessed as AUC of 2,6-Dimethoxy-4-(4-phenyl-5-thiophen-2-yl-1H-imidazol-2-yl)phenol at 15.12 mg/kg, po administered as single dose measured upto 8 hrs by LC-MS/MS analysis; format: ADME, organism-based; design: time < 8 hrs, dose 15.12 mg/kg, route po; conditions: in vivo
[25] = Stability in carboxylesterase 1 knockout C57BL/6 mouse plasma assessed as intact compound level at 15.12 mg/kg, po administered as single dose measured upto 8 hrs by LC-MS/MS analysis; format: ADME, organism-based; conditions: read-out: Stability
[26] = Prodrug conversion in carboxylesterase 1 knockout C57BL/6 mouse brain assessed as Cmax of 2,6-Dimethoxy-4-(4-phenyl-5-thiophen-2-yl-1H-imidazol-2-yl)phenol at 15.12 mg/kg, po administered as single dose measured upto 8 hrs by LC-MS/MS analysis; format: ADME, organism-based; design: dose 15.12 mg/kg, time < 8 hrs, route po; conditions: in vivo
[27] = Half life in carboxylesterase 1 knockout C57BL/6 mouse plasma at 15.12 mg/kg, po administered as single dose measured upto 8 hrs by LC-MS/MS analysis; format: ADME, organism-based
[28] = Prodrug conversion in carboxylesterase 1 knockout C57BL/6 mouse assessed as increase in 2,6-Dimethoxy-4-(4-phenyl-5-thiophen-2-yl-1H-imidazol-2-yl)phenol release at 10 mg/kg, po administered as single dose measured after 2 hrs by LC-MS/MS analysis; format: ADME, organism-based; conditions: in vivo
[29] = Stability in carboxylesterase 1 knockout C57BL/6 mouse assessed as intact compound level at 10 mg/kg, po administered as single dose measured upto 8 hrs by LC-MS/MS analysis; format: ADME, organism-based; conditions: in vivo, read-out: Stability
[30] = Ratio of prodrug conversion in carboxylesterase 1 knockout C57BL/6 mouse brain to plasma assessed as 2,6-Dimethoxy-4-(4-phenyl-5-thiophen-2-yl-1H-imidazol-2-yl)phenol release at 10 mg/kg, po administered as single dose measured after 2 hrs by LC-MS/MS analysis; format: ADME, organism-based; procedure, shortened: as §3

Row | SMILES | Stability [2] [%] | Stability [7] [%] | Stability [11] [%] | other results
1 | COc1cc(-c2nc(-c3cccs3)c(-c3ccccc3)[nH]2)cc(OC)c1O | 89 | 103 | 98 | Cmax [1]: 60 pmol/g; Kp at 2 h [3]: 0.1; Activity [4]: 4.9 nM; concentration [5]: 23 nM; Cmax [6]: 307 nM; half-life [8]: 37.8 min; Tmax [9]: 30 min; AUC [10]: 52.8 pmol·h/g; half-life [12]: 27.6 min; Tmax [13]: 30 min; AUC [14]: 0.27 µM·h
2 | COc1cc(-c2nc(-c3ccccc3)c(-c3cccs3)[nH]2)cc(OC)c1OC(=O)C(C)(C)C | 93 | 1 | 0 | –
3 | COc1cc(-c2nc(-c3ccccc3)c(-c3cccs3)[nH]2)cc(OC)c1OC(=O)C1=CN(C)C=CC1 | 46 | 52 | 22 | Drug metabolism [15]: 28.3 nM; Drug metabolism [16]: 2.2 nM
4 | COc1cc(-c2nc(-c3ccccc3)c(-c3cccs3)[nH]2)cc(OC)c1OC(=O)N1CCC(N2CCCCC2)CC1 | 48 | 90 | – | Drug metabolism [17]: 72.3 nM; AUC [18]: 187.1 pmol·h/g; Tmax [19]: 60 min; Tmax [20]: 60 min; half-life [21]: 180 min; concentration at 8 h [22]: 86.5 nM; Cmax [23]: 148.9 pmol·h/g; AUC [24]: 273.4 pmol·h/g; concentration at 8 h [25]: 195 nM; Cmax [26]: 403 pmol·h/g; half-life [27]: 84 min
5 | COc1cc(-c2nc(-c3ccccc3)c(-c3cccs3)[nH]2)cc(OC)c1OCOP(=O)(O)O | 1 | 96 | 21 | –
6 | COc1cc(-c2nc(-c3ccccc3)c(-c3cccs3)[nH]2)cc(OC)c1OCOP(=O)(O)OCOC(=O)OC(C)C | 79 | 100 | 11 | –
7 | COc1cc(-c2nc(-c3ccccc3)c(-c3cccs3)[nH]2)cc(OC)c1OC(=O)N1C2CCC1CC(N1CCCCC1)C2 (centres undefined) | 84 | 87 | 78 | –
8 | CCCCCNC(=O)Oc1c(OC)cc(-c2nc(-c3ccccc3)c(-c3cccs3)[nH]2)cc1OC | 68 | 60 | 83 | –
9 | COc1cc(-c2nc(-c3ccccc3)c(-c3cccs3)[nH]2)cc(OC)c1OC(=O)OC(OC(=O)C(C)(C)C)c1ccccc1 (centres undefined) | 69 | 83 | 80 | –
10 | COc1cc(-c2nc(-c3ccccc3)c(-c3cccs3)[nH]2)cc(OC)c1OC(=O)N(C)C | 100 | 96 | 100 | Drug metabolism [28]: 540.9 nM; concentration at 8 h [29]: 4300 nM
11 | COc1cc(-c2nc(-c3ccccc3)c(-c3cccs3)[nH]2)cc(OC)c1OC(=O)N1C2CCCC1CC2 | 76 | 85 | 95 | –
12 | CCCCCCCNC(=O)Oc1c(OC)cc(-c2nc(-c3ccccc3)c(-c3cccs3)[nH]2)cc1OC | 84 | 60 | 97 | –
13 | COc1cc(-c2nc(-c3ccccc3)c(-c3cccs3)[nH]2)cc(OC)c1OP(=O)(O)O | 102 | 91 | 55 | –
14 | CCC1CCCC(CC)N1C(=O)Oc1c(OC)cc(-c2nc(-c3ccccc3)c(-c3cccs3)[nH]2)cc1OC (centres undefined) | 90 | 78 | 51 | –
15 | COc1cc(-c2nc(-c3ccccc3)c(-c3cccs3)[nH]2)cc(OC)c1OC(C)=O | 6 | 28 | 0 | –
16 | CCCCCN(C)C(=O)Oc1c(OC)cc(-c2nc(-c3ccccc3)c(-c3cccs3)[nH]2)cc1OC | 86 | 50 | 85 | –
17 | CCCCCC(=O)Oc1c(OC)cc(-c2nc(-c3ccccc3)c(-c3cccs3)[nH]2)cc1OC | 63 | 13 | 1 | Drug metabolism [15]: 355 nM; BPR [30]: 0.1; Drug metabolism [16]: 36.5 nM
